Tests used:
Escherichia coli [1] = assay: Antibacterial activity against Escherichia coli ATCC 25922 measured after 18 to 24 hrs in presence of FeCl3; type: functional
Staphylococcus aureus [2] = assay: Antibacterial activity against Staphylococcus aureus ATCC 29213 measured after 18 to 24 hrs in presence of KCl; type: functional
Salmonella typhimurium = assay: Bactericidal activity against Salmonella typhimurium ATCC 14028 incubated for 24 hrs followed by replating on agar plate and measured after overnight incubation; type: functional, Salmonella enterica subsp. enterica serovar Typhimurium; details: Salmonella enterica, ATCC 14028, 24 h; read-out: MBC>99.9
Summary of the method: (§1)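 Mid-log bacteria diluted in MHB to (0.5–1) × 10^5 CFU/mL and mixed 1:1 with peptide serially diluted in 0.2% BSA. After 24 h at 37 °C, 50 μL of each mixture was plated on agar and incubated overnight. MBC taken as the lowest concentration killing >99.9% of cells. At least three independent experiments, each with three technical replicates.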

Candida albicans [3] = assay: Antifungal activity against Candida albicans cgmcc2.2086 measured after 48 hrs in presence of NaCl by broth microdilution method; type: functional; details: cgmcc2.2086, 48 h
[4] = Therapeutic index, ratio of MHC10 for hemolytic activity in human RBC to MIC95 against Candida albicans cgmcc2.2086; type: toxicity; details: human red blood cells (erythrocytes), read-out: TI
Summary of the method: (§2)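 Therapeutic index = MHC divided by MIC. MHC is the lowest concentration giving >10% lysis of human RBC (1 h, 37 °C, 1-128 µM, A576). MIC is 95% growth inhibition by broth microdilution: bacteria in MHB 24 h at 37 °C; Candida in MOPS-buffered RPMI 1640 at (0.5–1) × 10^3 CFU mL−1, 48 h at 28 °C.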

Candida parapsilosis = assay: Antifungal activity against Candida parapsilosis cgmcc2.3989 measured after 48 hrs by broth microdilution method; type: functional; details: Lodderomyces parapsilosis, cgmcc2.3989, 48 h
Summary of the method: (§3)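 Modified CLSI M27-A2 microdilution. Yeast colonies were diluted in MOPS-buffered RPMI 1640 to a final (0.5–1) × 10^3 CFU mL−1 and mixed with an equal volume of peptide serially diluted in 0.2% BSA. After 48 h at 28 °C, MIC was read at A492 as the lowest concentration inhibiting 95% of growth. At least three independent experiments, each with three technical replicates.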

Escherichia coli [5] = assay: Antibacterial activity against Escherichia coli ATCC 25922 measured after 18 to 24 hrs in presence of NaCl; type: functional
Staphylococcus aureus [6] = assay: Antibacterial activity against Staphylococcus aureus ATCC 29213 measured after 18 to 24 hrs in presence of CaCl2; type: functional
Staphylococcus aureus [7] = assay: Antibacterial activity against Staphylococcus aureus ATCC 29213 measured after 18 to 24 hrs in presence of FeCl3; type: functional
Erythrocyte = assay: Hemolytic activity in human RBC measured after 1 hr; type: ADME, cell-based
Summary of the method: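 Fresh healthy-donor human erythrocytes at ~1% (v/v) in PBS pH 7.4, mixed 1:1 with peptide (1–128 µM), 1 h at 37 °C. After centrifugation at 1000×g, supernatant hemoglobin read at 576 nm. Untreated cells set 0% and 0.1% Triton X-100 set 100%. MHC defined as the concentration giving >10% hemolysis. Three or more independent experiments, triplicates.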

Candida tropicalis = assay: Antifungal activity against Candida tropicalis cgmcc2.1975 measured after 48 hrs by broth microdilution method; type: functional; details: cgmcc2.1975, 48 h; summary of the method: as §3
Escherichia coli [8] = assay: Bactericidal activity against Escherichia coli K99 incubated for 24 hrs followed by replating on agar plate and measured after overnight incubation; type: functional; details: K99, 24 h, read-out: MBC>99.9; summary of the method: as §1
Staphylococcus aureus [9] = assay: Antibacterial activity against Staphylococcus aureus ATCC 25923 measured after 24 hrs; type: functional; details: ATCC 25923, 24 h
Summary of the method: (§4)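 Broth microdilution modified from NCCLS. Mid-log bacteria at (0.5–1) × 10^5 CFU mL−1 in MHB, mixed with peptides serially diluted in 0.2% BSA. Incubated 24 h at 37 °C, read at A492. MIC taken as lowest concentration giving 95% growth inhibition. At least three independent experiments, each with three technical replicates.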

[10] = Conformational stability in 50% trifluoro-ethyl alcohol assessed as alpha-helical structural propensity by measuring absorption spectra at minimum dichroic band at 35 uM by CD spectra analysis; type: physicochemical
Summary of the method: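 CD spectra from 190 to 250 nm of peptide at 35 μM in 10 mM PBS, 30 mM SDS micelles or 50% TFE, recorded in a 1.0-mm quartz cell. Ellipticity was converted to mean residue ellipticity. Three independent scans, each averaged over more than 3 runs.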

Candida albicans [11] = assay: Antifungal activity against Candida albicans cgmcc2.2086 measured after 48 hrs in presence of MgCl by broth microdilution method; type: functional; details: cgmcc2.2086, 48 h
Staphylococcus aureus [12] = assay: Antibacterial activity against Staphylococcus aureus ATCC 29213 measured after 18 to 24 hrs in presence of ZnCl2; type: functional
Summary of the method: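 MIC broth microdilution (MHB, 0.2% BSA peptide diluent, A492, 95% inhibition) run in the presence of physiological salts at final concentrations of 6 μM NH4Cl or 8 μM ZnCl2. Three independent assays, each with three technical replicates.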

[13] = Cytotoxicity against mouse RAW264.7 cells assessed as cell viability at 2 to 64 uM measured after 18 to 24 hrs by MTT assay relative to control; type: cell-based; details: RAW264.7 cells, read-out: Activity
Summary of the method: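 MTT assay: RAW264.7 cells seeded at 1.0–2.0×10^4 per well and exposed to peptide (2–64 µM) for 18–24 h at 37 °C in 5% CO2. MTT (0.5 mg/mL) added for 4 h, formazan dissolved in DMSO, read at 570 nm. At least three independent experiments with triplicate wells.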

Pseudomonas aeruginosa = assay: Antibacterial activity against Pseudomonas aeruginosa ATCC 27853 measured after 24 hrs; type: functional; details: ATCC 27853, 24 h
Summary of the method: (§5)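 Broth microdilution adapted from NCCLS. Mid-log bacteria were diluted in MHB to a final (0.5–1) × 10^5 CFU mL−1. Peptides were serially diluted in 0.2% BSA and mixed with an equal volume of cells. After 24 h at 37 °C, MIC was read at A492 as the lowest concentration inhibiting 95% of growth. At least three independent experiments, each with three technical replicates.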

[14] = Therapeutic index, ratio of MHC10 for hemolytic activity in human RBC to MIC95 against methicillin-resistant Staphylococcus aureus ATCC 43300; type: toxicity; details: human red blood cells (erythrocytes), read-out: TI; summary of the method: as §2
[15] = Therapeutic index, ratio of MHC10 for hemolytic activity in human RBC to MIC95 against Candida tropicalis cgmcc2.1975; type: toxicity; details: human red blood cells (erythrocytes), read-out: TI; summary of the method: as §2
Escherichia coli [16] = assay: Antibacterial activity against Escherichia coli K99 measured after 24 hrs; type: functional; details: K99, 24 h; summary of the method: as §5
Staphylococcus aureus [17] = assay: Antibacterial activity against methicillin-resistant Staphylococcus aureus ATCC 43300 measured after 24 hrs; type: functional; details: ATCC 43300, 24 h; summary of the method: as §4
Staphylococcus aureus [18] = assay: Antibacterial activity against Staphylococcus aureus ATCC 29213 measured after 18 to 24 hrs in presence of NaCl; type: functional
[19] = Therapeutic index, ratio of MHC10 for hemolytic activity in human RBC to MIC95 against Staphylococcus epidermidis ATCC 12228; type: toxicity; details: human red blood cells (erythrocytes), read-out: TI; summary of the method: as §2
[20] = system: Staphylococcus epidermidis; assay: Antibacterial activity against Staphylococcus epidermidis ATCC 12228 measured after 24 hrs; type: functional; details: ATCC 12228, 24 h; summary of the method: as §5

Substance | MIC95 (Escherichia coli [1]) [µM] | MIC95 (Staphylococcus aureus [2]) [µM] | MBC (Salmonella typhimurium) [µM] | MIC95 (Candida albicans [3]) [µM] | selectivity ratio [4] | MIC95 (Candida parapsilosis) [µM] | MIC95 (Escherichia coli [5]) [µM] | MIC95 (Staphylococcus aureus [6]) [µM] | MIC95 (Staphylococcus aureus [7]) [µM] | MHC10 (Erythrocyte) [µM] | MIC95 (Candida tropicalis) [µM] | MBC (Escherichia coli [8]) [µM] | MIC95 (Staphylococcus aureus [9]) [µM] | Activity [10] [nm] | MIC95 (Candida albicans [11]) [µM] | MIC95 (Staphylococcus aureus [12]) [µM] | viability at up to 64 µM [13] [%] | MIC95 (Pseudomonas aeruginosa) [µM] | selectivity ratio [14] | selectivity ratio [15] | also measured
H-AARIILRNRFR-NH2 | 32 | > 128 | 64 | > 128 | 2 | > 128 | 128 | > 128 | > 128 | > 128 | > 128 | 32 | > 128 | 208 to 222 | > 128 | > 128 | 90 to 100 | > 128 | 2 | 2 | MIC95 (Escherichia coli [16]): 16 µM; MIC95 (Staphylococcus aureus [17]): > 128 µM; MIC95 (Staphylococcus aureus [18]): > 128 µM; selectivity ratio [19]: 2; MIC95 [20]: > 128 µM
H-AARIILRARFR-NH2 | 4 | 8 | 4 | 64 | 25.4 | 16 | 32 | 16 | 4 | > 128 | 4 | 4 | 4 | 208 to 222 | 32 | 4 | 90 to 100 | 16 | 90.5 | 25.4 | MIC95 (Escherichia coli [16]): 2 µM; MIC95 (Staphylococcus aureus [17]): 2 µM; MIC95 (Staphylococcus aureus [18]): > 128 µM; selectivity ratio [19]: 90.5; MIC95 [20]: 2 µM
H-AARIILRYRFR-NH2 | 16 | 8 | 16 | 128 | 8 | 64 | > 128 | 64 | 4 | > 128 | 16 | 8 | 8 | 208 to 222 | 64 | 2 | 90 to 100 | 16 | 64 | 8 | MIC95 (Escherichia coli [16]): 4 µM; MIC95 (Staphylococcus aureus [17]): 4 µM; MIC95 (Staphylococcus aureus [18]): > 128 µM; selectivity ratio [19]: 64; MIC95 [20]: 2 µM
H-AARIILRWRFR-NH2 | 4 | 1 | 4 | 16 | 50.8 | 4 | 8 | 2 | 1 | > 128 | 4 | 4 | 2 | 208 to 222 | 16 | 1 | 90 to 100 | 4 | 215 | 50.8 | MIC95 (Escherichia coli [16]): 2 µM; MIC95 (Staphylococcus aureus [17]): 1 µM; MIC95 (Staphylococcus aureus [18]): 4 µM; selectivity ratio [19]: 215; MIC95 [20]: 1 µM
H-AARIILRLRFR-NH2 | 8 | 2 | 8 | 32 | 50.8 | 4 | 64 | 4 | 4 | > 128 | 4 | 4 | 2 | 208 to 222 | 8 | 2 | 90 to 100 | 8 | 128 | 50.8 | MIC95 (Escherichia coli [16]): 2 µM; MIC95 (Staphylococcus aureus [17]): 2 µM; MIC95 (Staphylococcus aureus [18]): 16 µM; selectivity ratio [19]: 128; MIC95 [20]: 2 µM
